In publication PMC9064050 (RSC Advances, 2019):
Converted amounts (≈) assume the structure as drawn.

Legend:
Pseudomonas aeruginosa = test: Kirby–Bauer agar disc diffusion; format: cell-based; conditions: D = (−)Pseudomonas aeruginosa
Method in brief: (§1)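 Kirby–Bauer disc diffusion on Mueller–Hinton agar (pH 7.2, autoclaved 121 °C for 15 min, ~4 mm deep, held 2–8 °C for 24 h). Plates spread with 24 h cultures. 6 mm discs loaded with 20 μL of 100 μM test compound. Bacteria incubated at 37 °C for 48 h; fungi at 22 °C for 7 days. Clear-zone diameter measured by ruler; % inhibition by eqn (20) against 6 mm control.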

[1] = Ferric reducing antioxidant power; conditions: 240 µM, 700 nm
Method in brief: (§2)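 Absorbance read at 517 nm (DPPH), 230 nm (hydroxyl), 590 nm (superoxide), 546 nm (nitric oxide) and 700 nm (FRAP). FRAP measures the rise in absorbance from Fe3+→Fe2+ reduction with ferricyanide. IC50 taken from % inhibition vs concentration plots.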

liver cancer (HepG2) = test: In vitro anticancer MTT assay; format: cell-based, human; conditions: 50% cell death following 72 h exposure
Method in brief: (§3)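 MTT viability: cells seeded at 1 × 10^5 per well and incubated 24 h at 37 °C, 5% CO2. Treated with test compound at 10–100 μg mL−1 (from DMSO). Medium removed, wells PBS-washed, RPMI-1640 plus MTT (5 mg mL−1 solution) added for 4 h at 37 °C. Formazan dissolved in DMSO, read at 570 nm. Triplicate wells; IC50 from % viability; cisplatin as reference.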

[2] = system: Salmonella enteric serovar typhi; test: Kirby–Bauer agar disc diffusion; format: cell-based; conditions: B = (−)Salmonella enteric serovar typhi
Method in brief: as §1

[3] = Nitric oxide scavenging assay; conditions: 240 µM, 546 nm
Method in brief: as §2

CT-DNA [4] = test: Nuclease activity by gel electrophoresis in presence of H2O2; format: biochemical; conditions: CT-DNA + H2O2, agarose gel
Method in brief: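 Chemical nuclease assay: CT-DNA with test compound plus H2O2 in Tris–HCl buffer, pH 7.2. Products run on agar gel electrophoresis and imaged under a UV transilluminator. Band migration compared with a DNA + H2O2 control.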

Staphylococcus aureus = test: Kirby–Bauer agar disc diffusion; format: cell-based; conditions: F = (+)Staphylococcus aureus
Method in brief: as §1

[5] = Hydroxyl radical scavenging assay; conditions: 240 µM, 230 nm
Method in brief: as §2

[6] = system: Chromobacterium violaceum; test: Kirby–Bauer agar disc diffusion; format: cell-based; conditions: C = (−)Chromobacterium violaceum
Method in brief: as §1

Candida albicans = test: Kirby–Bauer agar disc diffusion; format: cell-based; conditions: I = Candida albicans
Method in brief: as §1

Shigella flexneri = test: Kirby–Bauer agar disc diffusion; format: cell-based; conditions: E = (−)Shigella flexneri
Method in brief: as §1

human lung cancer (A549) = test: In vitro anticancer MTT assay; format: cell-based; conditions: 50% cell death following 72 h exposure
Method in brief: as §3

Bacillus cereus = test: Kirby–Bauer agar disc diffusion; format: cell-based; conditions: G = (+)Bacillus cereus
Method in brief: as §1

CT-DNA [7] = test: DNA thermal denaturation by absorption; format: binding
Aspergillus niger = test: Kirby–Bauer agar disc diffusion; format: cell-based; conditions: H = Aspergillus niger
Method in brief: as §1

CT-DNA [8] = test: DNA binding by electronic absorption titration; conditions: Wolfe–Shimmer method; 298 K, pH 7.2
Method in brief: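 UV-Vis titration at a fixed complex concentration of 100 μM in 5 mM Tris–HCl/50 mM NaCl, pH 7.2, 25 °C. CT-DNA varied 0–150 μM, with [DNA] expressed in base pairs. Kb (Wolfe–Shimmer) taken as the slope-to-intercept ratio of [DNA]/(εa−εf) vs [DNA].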

Mucor indicus = test: Kirby–Bauer agar disc diffusion; format: cell-based; conditions: J = Mucor indicus
Method in brief: as §1

[9] = biological target: bovine serum albumin (BSA) (Bos taurus, UniProt P02769); test: BSA binding assay by absorption titration
bovine serum albumin (BSA), sequence (P02769 25-607): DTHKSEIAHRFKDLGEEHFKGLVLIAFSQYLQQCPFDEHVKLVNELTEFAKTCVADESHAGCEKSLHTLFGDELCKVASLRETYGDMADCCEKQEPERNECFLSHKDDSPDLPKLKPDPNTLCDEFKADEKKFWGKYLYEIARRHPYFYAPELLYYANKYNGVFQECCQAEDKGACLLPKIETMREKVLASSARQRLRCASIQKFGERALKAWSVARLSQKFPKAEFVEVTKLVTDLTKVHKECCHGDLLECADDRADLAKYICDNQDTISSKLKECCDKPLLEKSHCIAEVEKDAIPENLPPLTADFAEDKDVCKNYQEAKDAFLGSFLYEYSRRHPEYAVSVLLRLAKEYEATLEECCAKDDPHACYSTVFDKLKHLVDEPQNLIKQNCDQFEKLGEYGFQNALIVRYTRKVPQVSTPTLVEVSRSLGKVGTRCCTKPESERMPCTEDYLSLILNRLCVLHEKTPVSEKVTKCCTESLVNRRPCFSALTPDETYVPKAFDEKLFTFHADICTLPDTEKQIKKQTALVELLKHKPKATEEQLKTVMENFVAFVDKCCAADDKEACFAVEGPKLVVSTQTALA

breast (MCF-7) = test: In vitro anticancer MTT assay; format: cell-based, human; conditions: 50% cell death following 72 h exposure
Method in brief: as §3

[10] = system: normal human dermal fibroblast (NHDF); test: MTT assay on normal cells; format: cell-based; conditions: normal cell line; 50% cell death following 72 h exposure
Method in brief: as §3

[11] = DPPH radical scavenging assay; conditions: 240 µM, 517 nm
Method in brief: as §2

[12] = Superoxide scavenging assay; conditions: 240 µM, 590 nm
Method in brief: as §2

Escherichia coli = test: Kirby–Bauer agar disc diffusion; format: cell-based; conditions: A = (−) Escherichia coli
Method in brief: as §1

EB–DNA = test: Competitive binding
Method in brief: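 EB displacement fluorescence titration: CT-DNA 100 μM with EB in 50 mM Tris–HCl/1 mM NaCl buffer (pH 7.2), test compound 0–120 μM. Emission at 610 nm. KSV and Kq from Stern–Volmer (τ0 = 10^−8 s); Kass and n from log(F0−F)/F vs log[Q]; KLB from 1/(F0−F) vs 1/[Q]; KSC and n from Scatchard. Kapp from KEB[EB] = Kapp[compound] at 50% EB-fluorescence loss (KEB = 10^7 M−1, EB 50 μM).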

[13] = 20 μL of 100 μM per disc, control 6 mm

SMILES: Oc1ccc(Br)cc1C=NCCN1CCOCC1 [HL, 2-(-(2-morpholinoethylimino)methyl)-4-bromophenol]
- diameter of clear zone inhibition (Pseudomonas aeruginosa; [13]): 12 mm
- inhibition% (Pseudomonas aeruginosa; eqn (20)): 50%
- % Inhibition, ferric reducing power [1]: 54.29%
- IC50 HepG2 (liver cancer (HepG2)): 27.48 µg/mL (≈ 87.7 µM)
- diameter of clear zone inhibition [2, 13]: 12 mm
- inhibition% ([2]; eqn (20)): 50%
- % Inhibition, nitric oxide [3]: 50.20%
- DNA cleavage efficacy (CT-DNA [4]): inactive
- diameter of clear zone inhibition (Staphylococcus aureus; [13]): 10 mm
- inhibition% (Staphylococcus aureus; eqn (20)): 40%
- % Inhibition, hydroxyl radical [5]: 51.78%
- diameter of clear zone inhibition [6, 13]: 12 mm
- inhibition% ([6]; eqn (20)): 50%
- diameter of clear zone inhibition (Candida albicans; [13]): 12 mm
- inhibition% (Candida albicans; eqn (20)): 50%
- diameter of clear zone inhibition (Shigella flexneri; [13]): 17 mm
- inhibition% (Shigella flexneri; eqn (20)): 65%
- IC50 A549 (human lung cancer (A549)): 31.74 µg/mL (≈ 101 µM)
- diameter of clear zone inhibition (Bacillus cereus; [13]): 10 mm
- inhibition% (Bacillus cereus; eqn (20)): 40%
- Binding constant Kr at 298 K (CT-DNA [7]): 10038 M⁻¹
- diameter of clear zone inhibition (Aspergillus niger; [13]): 25 mm
- inhibition% (Aspergillus niger; eqn (20)): 76%
- Kb, WS method (intrinsic DNA binding constant) (CT-DNA [8]): 10000 M⁻¹
- diameter of clear zone inhibition (Mucor indicus; [13]): 17 mm
- inhibition% (Mucor indicus; eqn (20)): 65%
- Chromism (%H), hyperchromism ([9]; BSA absorption, pH 7.2, 25 °C): 34.27%
- Δλ (nm), bound vs free ([9]; blue-shift of BSA band, pH 7.2, 25 °C): 02 nm
- Gibb's free energy change ([9]; from Kapp): -5.595 kcal/mol
- IC50 MCF-7 (breast (MCF-7)): 26.67 µg/mL (≈ 85.2 µM)
- IC50 NHDF [10]: 66.72 µg/mL (≈ 213 µM)
- % Inhibition, DPPH [11]: 50.64%
- % Inhibition, superoxide [12]: 50.62%
- diameter of clear zone inhibition (Escherichia coli; 20 μL of 100 μM per disc, control (DMSO) = 6 mm): 14 mm
- inhibition% (Escherichia coli; from zone diameter, eqn (20)): 57%
- KLB (Lineweaver–Burk binding constant) (EB–DNA): 1498 M⁻¹
- KSV (Stern–Volmer binding constant), Method-I (EB–DNA): 4658 M⁻¹
- Kass (association binding constant), Stern–Volmer Method-II (EB–DNA): 1924 M⁻¹
- Apparent binding constant Kapp (EB–DNA; KEB[EB] = Kapp[compound], 50% reduction of EB fluorescence): 269932 M⁻¹
- KSC (Scatchard binding constant) (EB–DNA; Scatchard analysis): 10942 M⁻¹
